SIAE primary = human SIAE inhibition, primary screen; 370,000 compounds, 0.69% hits; inhibition, % at 9.66 µM; Q9HAT2; AID 1053197; SIAE FP-Rh probe binding, fluorescence polarization;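 active means inhibition above a cutoff: mean of compounds within the control limits plus 3 SD of those, cut at about 17% in these data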
PAD4 inh = inhibitors of human PAD4 | recombinant PAD4, RCA probe fluorescence polarization | inhibition, % at 6.36 µM | Q9UM07 | 330,000 compounds, 0.41% hits;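 active means percent inhibition above a cutoff equal to the mean of all tested compounds plus 3 SD, cut at about 15% in these data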
GSTO1 counter = counter-screen for RBBP9 inhibitors: inhibitors of human GSTO1; inhibition, % at 5.96 µM; recombinant GSTO1, activity-based probe fluorescence polarization; 300,000 compounds, 1.1% hits; P78417;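 active means inhibition above the campaign mean inhibition plus 3 SD, cut at about 35% in these data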
Target sequence (P78417 whole entry, looked up): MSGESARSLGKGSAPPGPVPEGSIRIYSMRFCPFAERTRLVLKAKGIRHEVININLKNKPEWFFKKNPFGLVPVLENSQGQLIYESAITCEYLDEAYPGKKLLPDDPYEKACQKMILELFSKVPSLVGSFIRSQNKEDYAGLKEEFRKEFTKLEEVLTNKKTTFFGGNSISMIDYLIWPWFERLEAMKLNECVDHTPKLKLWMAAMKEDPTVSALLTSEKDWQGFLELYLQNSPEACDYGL
TDP2 absorb = blocks human TDP2 phosphodiesterase activity. O95551. recombinant TDP2, T5PNP hydrolysis, p-nitrophenol absorbance 415 nm. inhibition, % at 12.8 µM. 370,000 compounds, 0.34% hits;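 active means inhibition above the mean of all tested compounds plus 3 SD, set per campaign, cut at about 25% in these data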
Target sequence (O95551 whole entry, looked up): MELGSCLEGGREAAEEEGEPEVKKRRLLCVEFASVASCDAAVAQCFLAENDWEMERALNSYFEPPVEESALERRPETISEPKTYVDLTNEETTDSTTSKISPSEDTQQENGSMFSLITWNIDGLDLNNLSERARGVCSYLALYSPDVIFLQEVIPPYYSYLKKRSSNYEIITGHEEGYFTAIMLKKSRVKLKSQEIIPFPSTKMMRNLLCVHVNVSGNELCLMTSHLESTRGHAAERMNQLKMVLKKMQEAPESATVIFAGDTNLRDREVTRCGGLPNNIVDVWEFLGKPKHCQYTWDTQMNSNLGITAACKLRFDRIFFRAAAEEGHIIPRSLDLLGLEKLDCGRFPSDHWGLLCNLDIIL
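Test system: Human TDP2 enzyme | Reagent: 5 mM T5PNP | Compound dosing: 12.8 µM single point, 1% DMSO | Incubation: Enzyme reaction with compound for 2 h at 37 °C | Technique: p-Nitrophenol epi absorbance | Read-out: % inhibition relative to enzyme-containing and enzyme-free wells | Benchmarks: High control without enzyme, low control DMSO plus TDP2 | Replicates: Singlicate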
TCR CD3 inh = human TCR-CD3 binding inhibition; TAMRA-labeled TCR probe fluorescence, biochemical; inhibition, % at 9.4 µM; 360,000 compounds, 0.37% hits; AID 651800; in the data active means inhibition above about 19%;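 further: recombinant mutant TCR 2C K166C tagged with TAMRA read by polarization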
Apaf-1 inh = inhibitors of human Apaf-1 apoptosome; 330,000 compounds, 0.71% hits; reconstituted apoptosome caspase-3 activity, DEVD-Rh110 fluorescence; inhibition, % at 20 µM; O14727; AID 489030; active means inhibition of at least 40% at 20 µM
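Assay system – apoptosome proteins · Medium – Hepes buffer, pH 7.5 · Also added – cytochrome c with DEVD-Rh110 · Timing – 30 min compound preincubation, 50 min activation, room temperature · Detection – Rh110 fluorescence, excitation 480 nm, emission 540 nm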
Apaf-1 inh conf = Apaf-1 inhibition, single-dose confirmed; shares compounds with Apaf-1 inh; inhibition, % at 20 µM; AID 504614; 1,800 compounds, 25% hits; reconstituted apoptosome, caspase-3 DEVD-Rh110 fluorescence;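 active means mean inhibition of at least 40% at 20 µM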
Rh110 quench = counter-screen for Apaf-1 inhibitors: fluorescence interference; shares compounds with Apaf-1 inh; Rh110 fluorescence interference, quenched caspase reaction; activation (fluorescence interference), % at 20 µM; 1,800 tested, under 10 active; AID 504615;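 active means signal rise of 40% or more at 20 µM, treated as a fluorescence artifact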
Fluor interf inh = Apaf-1 inhibitor counter-screen fluorescence artifact; 460 tested, under 10 active; IC50, µM; fluorescence interference counterscreen, Apaf-1 assay format; shares compounds with Apaf-1 inh; AID 588538; call rule not given here
Numbers stand for hits; - = inactive; . = no result shown. Sampled rows, rich in hits. Any-hit rate of the full collection: about 2.4%.

SMILES	SIAE primary	PAD4 inh	GSTO1 counter	TDP2 absorb	TCR CD3 inh	Apaf-1 inh	Apaf-1 inh conf	Rh110 quench	others
C#CCOCCOCCOCCNc1nc(N2CCN(C(=O)CCCCCCCCCCNC(=O)[C@H](CCCCN)n3cc(CCO)nn3)CC2)nc(N2CCN(C(=O)CCCCCCCCCCNC(=O)[C@H](CCCCN)n3cc(CCCC(=O)O)nn3)CC2)n1	-	-	-	-	-	59.1	-	-
CCOC(=O)C1=C(C)NC(=S)N(C(C)=O)C1c1ccc(OC)c(OC)c1 (stereo not given)	-	-	-	-	-	-	.	.
C#CCOCCOCCOCCNc1nc(N2CCN(C(=O)CCCCCCCCCCNC(=O)[C@@H](CCC(=O)O)n3cc(CCCCCN)nn3)CC2)nc(N2CCN(C(=O)CCCCCCCCCCNC(=O)[C@H](CCCCN)n3cc(C[C@@H](C)CC)nn3)CC2)n1	.	-	-	.	.	71.7	49.5	-	Fluor interf inh=-
C=CCN(c1nc(C)cc(OC)n1)S(=O)(=O)c1ccccc1	-	-	-	-	-	-	.	.
CCN1/C(=C/c2ccc3ccccc3[n+]2CC)C=Cc2ccccc21	-	-	-	-	-	40.7	-	-
Cc1nc2ccc(N=NC3=C(O)CCCC3=O)cc2s1	-	-	-	-	-	-	.	.
CN(CCC#N)C(=O)c1cc2c(s1)-c1ccccc1SC2	-	-	-	-	-	-	.	.
O=C(N[C@H](Cc1ccccc1)C(=O)NCCCN1CCCC1=O)[C@H]1O[C@@H](n2ccc(=O)[nH]c2=O)[C@H](O)[C@@H]1O	-	.	.	-	-	.	.	.
Oc1ccc(/C=N/Nc2cc(N3CCCC3)nc(N3CCCC3)n2)cc1	-	-	-	-	-	97.4	99.7	-	Fluor interf inh=-
C#CCOCCOCCOCCNc1nc(N2CCN(C(=O)CCCCCCCCCCNC(=O)[C@@H](CCSC)n3cc(CCO)nn3)CC2)nc(N2CCN(C(=O)CCCCCCCCCCNC(=O)[C@H](CO)n3cc(CCCCCN)nn3)CC2)n1	.	-	-	.	.	71.1	40.2	-	Fluor interf inh=-
CC1=[N+](C)c2ccc3ccccc3c2C1(C)C	-	-	-	-	-	41.9	-	-
Cc1cc(Cl)ccc1OCC(=O)N1CCCN(C(=O)COc2ccc(Cl)cc2C)CC1	-	-	-	-	-	-	.	.
CCOC(=O)c1cnn(-c2c(Cc3ccccc3)c(C)nc3c(-c4ccccc4)c(C)nn23)c1N	-	-	-	-	-	61.6	54.8	-	Fluor interf inh=-
O=C(NC1=C(Nc2ccc(F)cc2)C(=O)c2ccccc2C1=O)c1ccc(Cl)cc1	-	-	-	-	-	70.5	68.4	-	Fluor interf inh=-
CCOC(=O)c1c(NC(=O)c2cccs2)sc(C)c1CC	-	-	-	-	-	51.1	-	-
COc1cc(OC)c(N2CC34C=CC(O3)C(C(=O)O)C4C2=O)cc1Cl (stereo not given)	-	-	-	-	-	-	.	.
Oc1cccc(/C=N/Nc2cc(N3CCCC3)nc(N3CCCC3)n2)c1	-	-	35.6	-	-	96.9	98.5	-	Fluor interf inh=-
COc1ccc(-c2cc(=O)n(-c3ccc([N+](=O)[O-])cc3)[nH]2)cc1	-	36.2	53.5	-	-	64.8	-	-
Cc1c(NC(=O)Cn2ccc([N+](=O)[O-])n2)c(=O)n(-c2ccccc2)n1C	-	-	-	-	-	-	.	.
S=C(Nc1cccnc1)Nc1cccc2cnccc12	-	-	-	-	-	86	-	-
CC1(C(=O)NC2CCN(Cc3ccccc3)CC2)CCN1Cc1ccc(OC(F)(F)F)cc1 (stereo not given)	-	.	.	-	-	.	.	.
COc1ccc(S(=O)(=O)N=C2C=C(C)C(=O)C(C)=C2)cc1	-	-	-	-	-	-	.	.
Cc1cc(=O)oc2cc(OCC(=O)Nc3nnc(C(C)C)s3)ccc12	-	-	-	-	-	-	.	.
CCN(CC(=O)Nc1ccccc1C(F)(F)F)C(=O)c1ccccc1SCC(=O)N1CCCC1	-	-	-	-	-	42.9	-	-
CCOC(=O)N1CCN(c2cc(NCCC(=O)O)c3c4c(onc24)-c2ccccc2C3=O)CC1	.	-	59.8	.	.	75.2	53.6	-	Fluor interf inh=6.25
SMILES	SIAE primary	PAD4 inh	GSTO1 counter	TDP2 absorb	TCR CD3 inh	Apaf-1 inh	Apaf-1 inh conf	Rh110 quench	others
COC(=O)CCC(=O)OC1(C)C(=O)C=C2C=C(C3CC3)N(C3CCCC3)C=C2C1=O (stereo not given)	-	-	-	-	-	67.5	-	-
C#CCOCCOCCOCCNc1nc(N2CCN(C(=O)CCCCCCCCCCNC(=O)[C@H](CCCCN)n3cc(C)nn3)CC2)nc(N2CCN(C(=O)CCCCCCCCCCNC(=O)[C@H](CCCN=C(N)N)n3cc(C[C@@H](C)CC)nn3)CC2)n1	.	-	-	.	.	74.5	57.0	-	Fluor interf inh=-
CC(=O)NC12CC3CC(C1)CC(C(=O)N1CCN(S(=O)(=O)c4ccc(Cl)s4)CC1)(C3)C2	-	-	-	-	-	-	.	.
Cc1ccc(NC(=O)CCNS(=O)(=O)c2ccc3c(c2)CCC(=O)N3)c(Br)c1	-	-	-	-	-	-	.	.
COc1cc(NC(C)CCCN)c2ncccc2c1Oc1ccccc1 (stereo not given)	-	-	-	-	-	70.0	-	-
O=C(NCc1cccs1)c1cccc(S(=O)(=O)N2CCCCC2)c1	-	-	-	-	-	54.8	-	-
COc1ccc(C(CNC(=O)c2cccc(S(=O)(=O)N(C)c3ccccc3)c2)N2CCCC2)cc1 (stereo not given)	-	-	.	-	-	43.5	-	-
C[C@@H]1CN([C@H](C)CO)C(=O)Cc2cc(NS(=O)(=O)c3ccc(Cl)cc3)ccc2O[C@H]1CN(C)Cc1ccc(C(F)(F)F)cc1	.	-	.	.	.	40.6	-	-
Cc1ccc(S(=O)(=O)N(C)C)cc1NC(=O)c1ccccc1SCC(=O)N1CCCC1	-	-	.	-	-	41.5	-	-
CCOC(=O)C1CCCN(C(=O)c2ccc3c(c2)OCCO3)C1 (stereo not given)	-	.	.	-	-	-	.	.
O=C(/C=C/c1ccc(Cl)cc1Cl)c1ccc[nH]1	-	-	-	-	-	-	.	.
N#Cc1ccccc1NC(=O)CSc1ccc([N+](=O)[O-])cn1	-	-	-	-	-	-	.	.
O=C1c2ccccc2-c2onc3c(N4CCN(CCO)CC4)cc(N4CCN(C(=O)c5ccco5)CC4)c1c23	-	-	36.8	-	-	52.4	-	-
COc1ccc(NC(=S)Nc2cccc3cnccc23)cc1	-	-	-	-	-	95	-	-
